Diaphorase inh: diaphorase inhibitors and chemical oxidizers, primary screen, counter-screen for diaphorase-coupled primary assays, biochemical, uHTS, resorufin fluorescence. diaphorase resazurin-to-resorufin fluorescence, NADH, 16 min; bacterial (C. kluyveri) enzyme, not human. inhibition, % at 20 µM. 0.69% of 190,000 active. AID 1217, 2008;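 active = primary screen inhibition at 20 µM above a set limit, cut at about 50% in these data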;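 note: plate controls were DMSO with full reaction for no effect and wells lacking NADH for full effect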
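Benchmarks: positive control wells lacking NADH, neutral wells with DMSO only. System: bacterial diaphorase enzyme (C. kluyveri). Input: 0.14 U/mL diaphorase, enzyme working solution. Detection: resorufin fluorescence, excitation 544 nm, emission 590 nm. Times: 16-min room-temperature incubation before reading.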
PfGluPho inh: PfG6PD enzyme inhibitors, primary screen, biochemical, fluorescence intensity, uHTS. glucose-6-phosphate dehydrogenase-6-phosphogluconolactonase (Plasmodium falciparum 3D7). PfGluPho enzyme, NADPH resazurin-diaphorase fluorescence. inhibition, % at 20 µM. 0.78% of 350,000 active. AID 504690, 2011;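 active = inhibition reaching at least a set limit at 20 µM in the primary screen, cut at about 59% in these data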;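 note: 0% = DMSO wells with substrate and 100% = DMSO wells lacking glucose-6-phosphate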
HKDC1 inh: HKDC1 hexokinase inhibitors, primary screen, biochemical, fluorescence, uHTS. Q2TB90. recombinant HKDC1, G6PDH/diaphorase resazurin coupled fluorescence. AID 493160, 2011. inhibition, % at 20 µM. 0.16% of 340,000 active;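 active = inhibition above about 35% when tested at 20 µM, limit read from the data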;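 note: plate controls were DMSO wells with enzyme for no effect and DMSO wells lacking enzyme for full effect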
Target sequence (Q2TB90 whole entry, looked up): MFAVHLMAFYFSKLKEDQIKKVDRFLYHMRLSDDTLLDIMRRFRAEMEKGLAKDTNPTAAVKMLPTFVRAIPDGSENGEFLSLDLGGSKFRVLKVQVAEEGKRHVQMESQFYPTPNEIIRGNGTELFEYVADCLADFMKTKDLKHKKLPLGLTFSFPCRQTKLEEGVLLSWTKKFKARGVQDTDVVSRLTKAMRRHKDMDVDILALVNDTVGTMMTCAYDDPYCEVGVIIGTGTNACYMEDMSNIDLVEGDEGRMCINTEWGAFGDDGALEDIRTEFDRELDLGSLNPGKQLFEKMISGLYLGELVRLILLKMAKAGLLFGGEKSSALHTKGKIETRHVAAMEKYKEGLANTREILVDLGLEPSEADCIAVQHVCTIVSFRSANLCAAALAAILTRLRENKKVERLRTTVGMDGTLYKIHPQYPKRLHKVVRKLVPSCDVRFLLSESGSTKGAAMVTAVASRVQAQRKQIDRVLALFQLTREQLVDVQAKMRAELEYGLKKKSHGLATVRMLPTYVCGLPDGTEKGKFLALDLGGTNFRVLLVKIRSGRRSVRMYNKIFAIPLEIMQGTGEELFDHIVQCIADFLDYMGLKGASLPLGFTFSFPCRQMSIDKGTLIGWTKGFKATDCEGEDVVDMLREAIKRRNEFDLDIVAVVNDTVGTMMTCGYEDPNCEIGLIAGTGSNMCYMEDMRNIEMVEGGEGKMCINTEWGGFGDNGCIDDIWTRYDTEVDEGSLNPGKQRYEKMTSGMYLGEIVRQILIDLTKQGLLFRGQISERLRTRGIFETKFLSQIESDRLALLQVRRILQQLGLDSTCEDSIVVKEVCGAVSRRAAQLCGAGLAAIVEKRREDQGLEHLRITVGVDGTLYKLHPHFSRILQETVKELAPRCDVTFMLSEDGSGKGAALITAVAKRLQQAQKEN
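Assay system: recombinant HKDC1 hexokinase; detection: coupled resazurin fluorescence, excitation 525 nm, emission 613 nm; benchmarks: DMSO-plus-enzyme-mix negative control, buffer-substituted positive control; compound dosing: single 20 µM dose; schedule: 90 min at room temperature in dark; also added: glucose plus 1 mM ATP as hexokinase substrates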
Diaph act CS: compounds boosting diaphorase resazurin reduction – biochemical, uHTS, resorufin fluorescence, counter-screen for diaphorase-coupled primary assays, primary screen; Diaphorase/resazurin coupled assay, 16 min; active compounds read high; 1 = vehicle wells, 0 = NADH-free wells; activation factor at 20 µM; 0.005% of 190,000 active; AID 1229, 2008;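 active = diaphorase activity raised at least twofold by the compound at 20 µM; inactive = activation factor below 2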
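Assay system: bacterial diaphorase enzyme (C. kluyveri) / Input: enzyme 0.07 U/mL final / Medium: 50 mM HEPES pH 7.4 with 4.542 mM MgCl2, 0.005% Tween 20 / Doses: single compound dose of 20 µM, 1% DMSO final / Incubation: 16 min enzyme reaction, ambient temperature / Signal: fluorescence, excitation 544 nm and emission 590 nm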
G6PDH CS: L. mesenteroides G6PDH inhibitors, counter-screen for G6PDH-coupled screening assays, biochemical, Leuconostoc mesenteroides enzyme. Purified L. mesenteroides G6PDH, diaphorase/resazurin coupled fluorescence, 45 min. inhibition, % at 5 µM. 0.12% of 200,000 active; in the data active = inhibition above about 50%
PfGluPho conf: PfG6PD inhibitors, hit retest, confirmation, biochemical, fluorescence intensity, single concentration | shares compounds with PfGluPho inh | AID 504753, 2011 | 34% of 2,400 active | inhibition, % at 20 µM | recombinant PfGluPho, NADPH-diaphorase-resazurin fluorescence;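 active = inhibition of at least 50% at 20 µM in any single replicate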;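 note: 0% = DMSO with substrate and 100% = DMSO lacking glucose-6-phosphate substrate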
Diaph ctr 10uM: diaphorase inhibitors and chemical oxidizers, confirmation, counter-screen for P. falciparum G6PD inhibitor project, biochemical, fluorescence intensity, 10 µM NADPH; AID 504862, 2011; 39% of 820 active; inhibition, % at 20 µM; diaphorase-coupled resazurin reduction, NADPH 10 uM; shares compounds with PfGluPho inh;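 active = average inhibition reaching 50% or more with the compound at 20 µM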;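 note: resorufin red fluorescence formed as diaphorase reduces resazurin using NADPH; 0% = DMSO with enzyme and 100% = DMSO without enzyme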
Diaph ctr 30uM: diaphorase inhibitors and chemical oxidizers, confirmation, counter-screen for P. falciparum G6PD inhibitor project, biochemical, fluorescence intensity, 30 µM NADPH; shares compounds with PfGluPho inh; Diaphorase/resazurin coupled assay, resorufin fluorescence; inhibition, % at 20 µM; 29% of 820 active; AID 504863, 2011;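 active = inhibition averaging 50% or more, tested at 20 µM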;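 note: 0% = DMSO with enzyme and 100% = DMSO wells lacking diaphorase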
Numbers without * were called inactive; . = no result given. A selection: hits, their analogues and other compounds. The true share with any hit is near 1.3%.

SMILES	Diaphorase inh	PfGluPho inh	HKDC1 inh	Diaph act CS	G6PDH CS	PfGluPho conf	others
O=[N+]([O-])c1ccc(-[n+]2ccc3ccccc3c2)c([N+](=O)[O-])c1	.	94*	25	.	.	67*	Diaph ctr 10uM=38;Diaph ctr 30uM=50
Cc1ccc(NNC(=O)Nc2ccc(Cl)cc2)nn1	.	68*	2	.	.	26
Cc1nn(-c2ccccc2)c(Cl)c1/C=N/Nc1nc2ccccc2n1C	2	102*	-8	1	-12	47*	Diaph ctr 10uM=37;Diaph ctr 30uM=38
CCn1c(O)c(C=Nc2ccccc2)sc1=S	9	68*	-1	0.9	-3	15
Cc1ccc(C)c(NC(=O)CN(C)C(=O)C2=NNC(=O)CC2)c1	.	-8	-1	.	.	.
COc1cccc(-c2nn(C)c3sc(C(=O)NCc4ccc(C)o4)cc23)c1	16	64*	6	0.8	6	-9
COc1ccc(C#Cc2ccc3c(c2)O[C@@H](CN(C)C(=O)Nc2cccc(OC)c2)[C@H](C)CN([C@@H](C)CO)S3(=O)=O)cc1	.	-20	.	.	.	.
O=C(CN1CCCCC1)N1CCCc2c1c(=O)oc1ccc(OCc3ccccc3)cc21	10	56	2	0.9	-1	.
C#CCOCCOCCOCCNc1nc(N2CCN(C(=O)CCCCCCCCCCNC(=O)[C@H](CCCCN)n3cc(C[C@@H](C)CC)nn3)CC2)nc(N2CCN(C(=O)CCCCCCCCCCNC(=O)[C@H](CCCCN)n3cc(C[C@@H](C)CC)nn3)CC2)n1	.	74*	4	.	.	-20
O=C(CCN1C(=O)/C(=C\c2ccccc2)SC1=S)Nc1ccc(C(=O)O)cc1	.	-24	10	.	.	.
O=C1C(Cl)=C(Nc2ccccc2)C(=O)c2ccccc21	31	-17	-38	0.7	45	.
O=C(Cc1cccs1)Nc1cccc([N+](=O)[O-])c1	-4	11	-8	1	6	.
Cc1ccc(OCCCn2cc(C#N)c3ccccc32)cc1	11	68*	-1	0.9	1	8
COc1ccc(/C=C2\CCC(C3CCCC3)C2=O)cc1 (stereo not drawn)	.	1	2	.	.	.
COc1ccc(-n2cnc(=S)[nH]c2=S)cc1	.	75*	-18	.	.	7
Nc1ccc(N2CCCC2)c(S(=O)(=O)Nc2cccc(C(F)(F)F)c2)c1	.	80*	-2	.	.	27
COc1ccccc1Nc1nnc(SCc2cc(=O)n3cc(C)ccc3n2)s1	14	69*	1	0.9	8	45
C=CCNC(=O)NC(=O)CN1C(=O)NC(c2ccccc2)(c2ccccc2)C1=O	.	-2	-4	.	.	.
O=C(Nc1n[nH]c(=S)s1)c1ccco1	.	60*	-3	.	.	37
Cn1cc([N+](=O)[O-])c(C(=O)Nc2ccc3nc(-c4ccccc4)[nH]c3c2)n1	23	62*	-4	0.8	6	33
O=C(Nc1cc(-c2nc3ncccc3o2)ccc1Cl)c1ccc([N+](=O)[O-])o1	.	9	-1	.	.	.
COc1cc([N+](=O)[O-])cc(/C=N/NC(=O)Cn2cncn2)c1O	.	10	-7	.	.	.
CCOC(=O)c1ccc(N=c2ssnc2Cl)cc1	19	88*	-8	0.8	1	30
C(=C\c1ccco1)/c1ccc2ccccc2n1	.	66*	-1	.	.	10
O=C1C=C(c2ccccc2)C(=O)N1Nc1ccccc1	12	60*	7	0.9	0	45
SMILES	Diaphorase inh	PfGluPho inh	HKDC1 inh	Diaph act CS	G6PDH CS	PfGluPho conf	others
CC1CCc2c(nc3sc4c(c3c2N)CCCC4)C1 (stereo not drawn)	13	95*	-6	0.9	-14	57*	Diaph ctr 10uM=51*;Diaph ctr 30uM=41
CN(C)C(=S)NC(=S)Nc1ccc2ccccc2c1	.	71*	6	.	.	6
Cc1ccc(C)c(-n2c3nc(=O)n(C)c(=O)c-3cc3ccccc32)c1	.	-8	3	.	.	.
Cc1[nH]nc(-c2cccnc2)c1N=NN(C)C	.	16	1	.	.	.
S=C(NN=Cc1ccccn1)N(Cc1ccccn1)Cc1ccccn1	.	80*	-36	.	.	55*	Diaph ctr 10uM=-9;Diaph ctr 30uM=-1
CC(=O)c1ccc(NC(=O)C2Cc3ccccc3CN2C(=O)c2ccccc2)cc1 (stereo not drawn)	16	68*	-7	0.8	-12	37
Cc1ccc([C@H]2C[C@@H](n3cc(COC(=O)c4ccccc4)nn3)[C@H](O)CN2C(=O)C2CCCCC2)cc1	.	0	.	.	.	.
CCCc1nc2cc3c(cc2[nH]1)n(C)c(=O)n3C	.	35	2	.	.	.
C#CCOCCOCCOCCNc1nc(N2CCN(C(=O)[C@H](CCC(=O)O)n3cc([C@@H](N)[C@H](C)CC)nn3)CC2)nc(N2CCN(C(=O)[C@H](CCCCN)n3cc([C@@H](N)CC(N)=O)nn3)CC2)n1	.	3	-4	.	.	.
COc1ccc(C2(CNC(=O)c3ccc(OC)c([N+](=O)[O-])c3)CCCCC2)cc1OC	13	85*	-3	0.9	4	53*	Diaph ctr 10uM=54*;Diaph ctr 30uM=43
O=C1OC(c2ccc(O)cc2)(c2ccc(O)cc2)c2ccccc21	15	-48	2	0.9	10	.
CCCCNc1cc(NC(C)=O)cc2cc(OC)c(OC)cc12	45	72*	21	0.6	34	43
O=[N+]([O-])c1ccc(COc2ccc(Br)cc2CN2CCOCC2)cc1	26	65*	-5	0.7	-1	24
C/C=C/c1ccc2c(c1)O[C@H](CN(C)CC1CCOCC1)[C@@H](C)CN([C@H](C)CO)S2(=O)=O	.	-2	.	.	.	.
Cc1cccc(NC(=O)c2cccc(S(=O)(=O)N(C)C3CCCCC3)c2)n1	.	5	.	.	.	.
CN1C(=O)C(N=Nc2ccc([N+](=O)[O-])cc2)SC1=S (stereo not drawn)	.	106*	5	.	.	52*	Diaph ctr 10uM=54*;Diaph ctr 30uM=34
CCOC(=O)C1=C(C)N(C)C(=O)NC1c1cc2c(cc1[N+](=O)[O-])OCO2 (stereo not drawn)	67*	71*	4	0.3	8	-20

Screening data as filed in PubChem BioAssay.
